Key:
Test in all cases: HDAC-Glo I/II luminescent assay
Format in all cases: biochemical
HDAC 2 = HDAC 2 (Homo sapiens, UniProt Q92769)
In short: (§1)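 Recombinant human enzymes: HDAC1 C-terminal GST, HDAC2/8/10 C-terminal His, HDAC6 N-terminal GST, HDAC3 as NCOR1 complex; each at a level in the lower linear titration range giving similar signal. Test compound, 15-point 3-fold dilutions (DMSO), pre-incubated with enzyme 20–30 min, room temperature; HDAC-Glo I/II detection reagent added, luminescence read after 20 min. Quadruplicate wells; IC50 values determined.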

HDAC 8 = molecular target: T1, HDAC 8 (Homo sapiens, UniProt Q9BY41)
T1 sequence (Q9BY41 1-377): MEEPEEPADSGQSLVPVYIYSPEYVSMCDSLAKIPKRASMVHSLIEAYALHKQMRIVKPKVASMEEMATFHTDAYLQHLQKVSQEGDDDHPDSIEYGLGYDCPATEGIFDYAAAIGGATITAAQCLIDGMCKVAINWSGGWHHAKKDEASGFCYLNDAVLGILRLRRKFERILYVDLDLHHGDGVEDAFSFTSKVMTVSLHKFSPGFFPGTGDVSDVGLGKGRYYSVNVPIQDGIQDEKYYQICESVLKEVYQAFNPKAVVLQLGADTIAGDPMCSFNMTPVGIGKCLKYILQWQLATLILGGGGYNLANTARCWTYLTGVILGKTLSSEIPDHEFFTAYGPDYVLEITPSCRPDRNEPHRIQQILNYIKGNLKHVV
In short: as §1

HDAC 3/NCOR1 = HDAC 3/NCOR1 (Homo sapiens, UniProt O15379)
HDAC 3/NCOR1, sequence (O15379 whole entry): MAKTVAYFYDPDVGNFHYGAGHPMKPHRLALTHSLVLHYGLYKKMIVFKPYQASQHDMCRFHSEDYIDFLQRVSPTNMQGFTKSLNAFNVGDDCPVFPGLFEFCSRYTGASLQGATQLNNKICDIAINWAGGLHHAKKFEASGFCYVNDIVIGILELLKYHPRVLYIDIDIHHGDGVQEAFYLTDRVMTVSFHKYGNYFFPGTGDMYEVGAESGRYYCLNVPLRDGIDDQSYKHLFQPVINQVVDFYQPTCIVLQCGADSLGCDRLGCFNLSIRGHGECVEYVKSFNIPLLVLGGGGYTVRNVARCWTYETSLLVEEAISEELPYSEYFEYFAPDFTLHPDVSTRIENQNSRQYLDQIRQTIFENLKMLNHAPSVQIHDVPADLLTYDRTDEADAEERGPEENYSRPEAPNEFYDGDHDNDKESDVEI
HDAC 3/NCOR1, sequence (O75376 whole entry partner): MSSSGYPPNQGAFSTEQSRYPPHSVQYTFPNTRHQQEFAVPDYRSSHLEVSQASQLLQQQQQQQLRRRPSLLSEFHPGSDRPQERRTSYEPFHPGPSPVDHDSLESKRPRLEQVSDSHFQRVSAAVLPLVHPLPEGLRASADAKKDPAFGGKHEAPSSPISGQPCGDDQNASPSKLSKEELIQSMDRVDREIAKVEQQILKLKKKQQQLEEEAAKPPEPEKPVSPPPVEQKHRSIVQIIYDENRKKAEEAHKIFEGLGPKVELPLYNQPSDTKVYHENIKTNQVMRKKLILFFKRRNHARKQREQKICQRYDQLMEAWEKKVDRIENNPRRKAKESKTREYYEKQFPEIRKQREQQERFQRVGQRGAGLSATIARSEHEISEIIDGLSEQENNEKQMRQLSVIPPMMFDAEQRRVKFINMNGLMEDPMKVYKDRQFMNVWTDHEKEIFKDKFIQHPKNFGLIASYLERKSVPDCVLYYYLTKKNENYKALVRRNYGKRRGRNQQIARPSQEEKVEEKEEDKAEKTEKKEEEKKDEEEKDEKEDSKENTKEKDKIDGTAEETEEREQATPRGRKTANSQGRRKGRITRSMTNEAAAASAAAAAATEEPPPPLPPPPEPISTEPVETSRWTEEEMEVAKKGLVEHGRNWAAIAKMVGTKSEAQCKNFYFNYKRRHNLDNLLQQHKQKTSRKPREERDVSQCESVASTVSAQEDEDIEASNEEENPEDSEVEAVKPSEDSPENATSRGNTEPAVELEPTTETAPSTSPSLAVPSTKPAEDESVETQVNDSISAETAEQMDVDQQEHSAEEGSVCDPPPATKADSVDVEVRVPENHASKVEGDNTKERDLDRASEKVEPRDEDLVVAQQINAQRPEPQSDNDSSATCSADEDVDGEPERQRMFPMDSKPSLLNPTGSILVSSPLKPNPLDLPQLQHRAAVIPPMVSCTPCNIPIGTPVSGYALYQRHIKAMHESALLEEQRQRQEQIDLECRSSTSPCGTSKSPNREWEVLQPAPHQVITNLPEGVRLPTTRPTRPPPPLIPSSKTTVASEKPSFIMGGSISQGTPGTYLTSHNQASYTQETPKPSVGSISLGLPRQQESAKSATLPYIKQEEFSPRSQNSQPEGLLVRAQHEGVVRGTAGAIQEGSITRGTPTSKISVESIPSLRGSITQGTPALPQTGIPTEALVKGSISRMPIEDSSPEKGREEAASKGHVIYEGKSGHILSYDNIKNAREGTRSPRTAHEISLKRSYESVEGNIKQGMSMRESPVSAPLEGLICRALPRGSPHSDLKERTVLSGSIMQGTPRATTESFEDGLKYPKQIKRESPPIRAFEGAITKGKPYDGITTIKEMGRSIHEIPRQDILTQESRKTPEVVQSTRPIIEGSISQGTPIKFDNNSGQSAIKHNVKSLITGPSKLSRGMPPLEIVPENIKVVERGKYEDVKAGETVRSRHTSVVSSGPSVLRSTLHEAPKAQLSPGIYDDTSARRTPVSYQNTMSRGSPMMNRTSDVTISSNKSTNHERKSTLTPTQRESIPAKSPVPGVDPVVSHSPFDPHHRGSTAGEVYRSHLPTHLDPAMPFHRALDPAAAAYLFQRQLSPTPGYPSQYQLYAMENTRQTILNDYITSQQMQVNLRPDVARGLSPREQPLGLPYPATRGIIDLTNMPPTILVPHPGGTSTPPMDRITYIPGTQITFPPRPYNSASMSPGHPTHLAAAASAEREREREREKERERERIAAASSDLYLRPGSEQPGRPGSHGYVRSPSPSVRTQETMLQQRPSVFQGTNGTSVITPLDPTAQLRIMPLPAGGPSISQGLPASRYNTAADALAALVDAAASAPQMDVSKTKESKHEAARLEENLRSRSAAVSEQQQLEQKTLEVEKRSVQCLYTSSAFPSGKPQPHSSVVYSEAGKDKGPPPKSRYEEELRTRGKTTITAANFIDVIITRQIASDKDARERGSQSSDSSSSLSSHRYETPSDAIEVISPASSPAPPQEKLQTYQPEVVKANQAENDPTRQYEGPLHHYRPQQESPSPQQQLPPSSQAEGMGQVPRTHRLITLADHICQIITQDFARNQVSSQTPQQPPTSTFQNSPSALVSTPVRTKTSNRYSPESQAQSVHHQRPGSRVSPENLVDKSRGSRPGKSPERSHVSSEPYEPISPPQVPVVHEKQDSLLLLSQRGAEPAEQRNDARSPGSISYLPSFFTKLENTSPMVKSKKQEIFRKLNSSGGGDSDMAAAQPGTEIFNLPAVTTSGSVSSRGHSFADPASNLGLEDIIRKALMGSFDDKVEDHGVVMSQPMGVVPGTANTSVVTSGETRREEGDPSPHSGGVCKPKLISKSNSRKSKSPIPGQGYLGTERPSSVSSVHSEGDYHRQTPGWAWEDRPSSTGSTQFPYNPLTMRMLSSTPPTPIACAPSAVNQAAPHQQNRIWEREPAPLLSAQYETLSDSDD
In short: as §1

HDAC 6 = molecular target: T2, HDAC 6 (Homo sapiens, UniProt Q9UBN7)
T2 sequence (Q9UBN7 1-1215): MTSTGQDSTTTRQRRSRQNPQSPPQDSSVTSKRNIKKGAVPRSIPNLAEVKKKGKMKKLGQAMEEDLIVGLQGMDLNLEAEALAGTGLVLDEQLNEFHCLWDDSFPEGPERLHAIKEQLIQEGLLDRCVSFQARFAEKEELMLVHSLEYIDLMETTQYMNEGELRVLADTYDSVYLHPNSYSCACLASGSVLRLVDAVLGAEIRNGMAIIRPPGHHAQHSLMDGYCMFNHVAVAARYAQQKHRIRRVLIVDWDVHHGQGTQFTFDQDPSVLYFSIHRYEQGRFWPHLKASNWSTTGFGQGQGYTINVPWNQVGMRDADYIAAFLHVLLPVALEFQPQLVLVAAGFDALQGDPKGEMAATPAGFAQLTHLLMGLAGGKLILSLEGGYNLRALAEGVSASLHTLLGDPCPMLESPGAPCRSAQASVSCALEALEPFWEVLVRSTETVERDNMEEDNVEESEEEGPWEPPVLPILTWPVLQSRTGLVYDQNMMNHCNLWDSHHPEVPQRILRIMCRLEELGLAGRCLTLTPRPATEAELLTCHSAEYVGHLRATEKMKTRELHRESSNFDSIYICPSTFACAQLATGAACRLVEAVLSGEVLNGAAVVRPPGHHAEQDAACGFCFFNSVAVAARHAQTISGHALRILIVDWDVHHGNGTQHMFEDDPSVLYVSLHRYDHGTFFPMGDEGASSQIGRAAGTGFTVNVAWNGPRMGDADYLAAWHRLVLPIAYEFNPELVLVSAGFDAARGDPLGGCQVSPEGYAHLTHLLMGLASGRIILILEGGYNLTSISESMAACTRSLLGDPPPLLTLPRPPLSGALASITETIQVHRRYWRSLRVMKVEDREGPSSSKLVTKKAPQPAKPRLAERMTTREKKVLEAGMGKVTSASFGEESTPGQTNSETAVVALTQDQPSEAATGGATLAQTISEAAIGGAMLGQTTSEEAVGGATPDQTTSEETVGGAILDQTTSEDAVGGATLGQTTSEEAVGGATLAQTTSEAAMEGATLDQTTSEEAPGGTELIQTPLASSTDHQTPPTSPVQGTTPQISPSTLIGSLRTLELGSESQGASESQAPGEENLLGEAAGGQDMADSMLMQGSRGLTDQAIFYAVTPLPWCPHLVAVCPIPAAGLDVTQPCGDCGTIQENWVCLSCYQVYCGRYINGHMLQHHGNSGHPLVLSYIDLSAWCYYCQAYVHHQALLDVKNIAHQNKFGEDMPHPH
In short: as §1

HDAC 10 = molecular target: T3, HDAC 10 (Homo sapiens, UniProt Q969S8)
T3 sequence (Q969S8 1-669): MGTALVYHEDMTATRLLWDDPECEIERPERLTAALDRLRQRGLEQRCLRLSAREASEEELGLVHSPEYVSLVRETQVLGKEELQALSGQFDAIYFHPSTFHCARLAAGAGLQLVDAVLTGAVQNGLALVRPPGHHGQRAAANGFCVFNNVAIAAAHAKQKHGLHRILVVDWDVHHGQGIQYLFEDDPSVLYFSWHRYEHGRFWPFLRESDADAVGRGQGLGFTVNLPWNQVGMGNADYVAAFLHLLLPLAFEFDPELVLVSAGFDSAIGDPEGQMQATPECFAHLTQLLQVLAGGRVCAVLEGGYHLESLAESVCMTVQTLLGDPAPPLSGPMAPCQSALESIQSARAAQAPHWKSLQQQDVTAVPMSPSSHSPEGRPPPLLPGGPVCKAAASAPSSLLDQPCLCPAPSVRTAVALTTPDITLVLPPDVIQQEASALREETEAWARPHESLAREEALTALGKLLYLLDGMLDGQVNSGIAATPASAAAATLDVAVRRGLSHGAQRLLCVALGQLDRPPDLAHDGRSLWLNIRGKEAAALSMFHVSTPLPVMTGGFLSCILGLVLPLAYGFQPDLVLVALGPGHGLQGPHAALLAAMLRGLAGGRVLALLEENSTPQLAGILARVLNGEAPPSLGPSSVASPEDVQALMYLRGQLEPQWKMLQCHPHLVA
In short: as §1

HDAC 1 = HDAC 1 (Homo sapiens, UniProt Q13547)
HDAC 1, sequence (Q13547 whole entry): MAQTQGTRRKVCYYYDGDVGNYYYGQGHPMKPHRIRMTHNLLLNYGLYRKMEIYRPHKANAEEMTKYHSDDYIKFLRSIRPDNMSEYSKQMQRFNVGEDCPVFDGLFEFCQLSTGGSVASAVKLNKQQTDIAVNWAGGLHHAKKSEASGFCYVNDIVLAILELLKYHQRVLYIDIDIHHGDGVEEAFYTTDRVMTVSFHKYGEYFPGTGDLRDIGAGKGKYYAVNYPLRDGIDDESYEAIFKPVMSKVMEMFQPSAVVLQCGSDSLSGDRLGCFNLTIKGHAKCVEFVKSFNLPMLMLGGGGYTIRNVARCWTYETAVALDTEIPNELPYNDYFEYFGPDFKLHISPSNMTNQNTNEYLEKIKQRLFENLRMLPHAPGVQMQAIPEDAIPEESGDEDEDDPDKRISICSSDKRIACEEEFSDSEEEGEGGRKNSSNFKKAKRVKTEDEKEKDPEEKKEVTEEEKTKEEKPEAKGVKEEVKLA
In short: as §1

HDAC 2, sequence (Q92769 whole entry): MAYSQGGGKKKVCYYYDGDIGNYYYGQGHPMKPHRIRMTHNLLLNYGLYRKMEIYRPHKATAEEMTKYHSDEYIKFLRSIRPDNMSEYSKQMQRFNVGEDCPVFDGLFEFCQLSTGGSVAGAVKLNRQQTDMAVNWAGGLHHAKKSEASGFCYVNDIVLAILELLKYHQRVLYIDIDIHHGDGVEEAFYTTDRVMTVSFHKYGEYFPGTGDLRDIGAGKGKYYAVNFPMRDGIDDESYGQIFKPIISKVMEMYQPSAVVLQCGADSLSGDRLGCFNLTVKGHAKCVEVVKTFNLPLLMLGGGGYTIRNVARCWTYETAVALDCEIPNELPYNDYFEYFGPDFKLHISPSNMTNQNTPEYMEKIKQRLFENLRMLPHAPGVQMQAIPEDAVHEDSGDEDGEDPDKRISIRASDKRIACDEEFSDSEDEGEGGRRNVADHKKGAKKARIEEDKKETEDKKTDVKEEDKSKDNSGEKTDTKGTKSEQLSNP

IC50 (HDAC 2): 3.12 nM
IC50 (HDAC 8): 60.3 nM
IC50 (HDAC 3/NCOR1): 1.82 nM
IC50 (HDAC 6): 35.8 nM
IC50 (HDAC 10): 11.1 nM
IC50 (HDAC 1): 2.28 nM
SMILES: COc1ccc(C=NNC(=O)CCCCCCC(=O)NO)cc1 [AB3]

From paper PMC4326595 (Molecular cancer therapeutics, 2014)
